Laboratory results: the array DNA melting data of Ke et al. (doi:10.1101/2024.01.08.574731)

Columns and labels:
[1] = melting temperature; fluorescence melt of hairpins on a sequencing array, two-state fit, raised by 9.35 °C to match UV melts; conditions: sodium 0.088 M
Procedure, shortened: (§1)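 Library hairpins on a sequenced MiSeq flow cell carried annealed Cy3 and quencher oligos, and their Cy3 fluorescence was imaged in 50 mM Na-HEPES pH 8.0 with 25 mM NaCl, in 2.5 °C steps up to 60 °C. Signals were normalised to Cy3 before quenching and to control constructs. Melting temperature and folding enthalpy were obtained from bootstrapped two-state fits, combined by inverse-variance weighting across four replicates, and the fitted temperatures were then raised by 9.35 °C to match UV melts.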

[2] = folding enthalpy; higher = less favourable; fluorescence melt of hairpins on a sequencing array, two-state fit; conditions: sodium 0.088 M
Procedure, shortened: as §1

Row | Sequence | Tm [1] [°C] | folding enthalpy [2] [kcal/mol]
1 | GTGGACGAAAGTCATCAC ((((((....)))..))) | 36.3 | -13.1
2 | GGACGGGGAAACCCGCCC ((.((((....)))).)) | 58.7 | -34.1
3 | GCGCCCGAAAGGGTACGC ((((((....)))..))) | 55.1 | -27.4
4 | GGCTGCGCGAAAGCGGCC (((..(((....)))))) | 60.3 | -19.2
5 | GAGCTCGGAAACGAACTC (((.(((....))).))) | 44.9 | -28.6
6 | GCTTATGGAAACATGAGC (((.(((....))).))) | 45.6 | -33.5
7 | GCTAGTGGAAACATTAGC ((((.((....)).)))) | 42.7 | -28.3
8 | GATCTAGAATAGATC ((((((...)))))) | 49.9 | -37.4
9 | GCAGCGGGAAACCGCTAC (.(((((....))))).) | 40.2 | -11.3
10 | GGAAGCCGAAAGGCATCC (((.(((....))).))) | 56.1 | -21.9
11 | GCAAATGGAAACATTCGC ((.((((....)))).)) | 38.4 | -28.5
12 | GCATACCGAAAGGTTGC (((.(((....)))))) | 54 | -32.3
13 | GCTACGGGAAACCGCAAC (.(.(((....))).).) | 24.1 | -9.56
14 | CGTGCCCGGAAACGGACG (((..(((....)))))) | 32.9 | -14.8
15 | GACGGTGGAAACACTGTC (((.(((....))).))) | 52.1 | -45.8
16 | GACTTACCGAAAGGTGTC (((..(((....)))))) | 36.3 | -16.4
17 | GAACGCACGAAAGTGTTC (((..(((....)))))) | 34.1 | -12.8
18 | GGTACGCGAAAGCGACC (((.(((....)))))) | 54.8 | -14.9
19 | GATCTACGAATAGATC ((((((....)))))) | 36.4 | -24
20 | GTACGCCGAAAGGCATAC (((.(((....))).))) | 44.7 | -16.4
21 | GCGATCAATCGC ((((....)))) | 51.1 | -24.9

Row | Sequence | Tm [1] [°C] | folding enthalpy [2] [kcal/mol]
22 | GAGAAAGGAAACTTTCTC (((((((....))))))) | 50.8 | -39.2
23 | GTCTTCACGAAAGTGGAC (((..(((....)))))) | 31.9 | -14.2
24 | GGCCGCGAAAGCGGAGCC ((((((....)))..))) | 53.9 | -13.4
25 | GATGCAGGAAACCGCATC (((((.(....).))))) | 49.9 | -33.5
26 | GATCAATGAATTGATC ((((((....)))))) | 46.3 | -34.6
27 | GCTGTCGAAAGACGCAGC ((((((....)))..))) | 46.6 | -14.1
28 | GAACTTGGAAACAAGCTC ((.((((....)))).)) | 33.8 | -27.1
29 | GTAGCCGAAAGGCGTAC ((((((....))).))) | 57.5 | -15.7
30 | CGTGGCGGAAACGCAACG (((.(((....))).))) | 56.8 | -38.7
31 | GATCTAAAATTAGATC ((((((....)))))) | 35.7 | -29.9
32 | GATCTATTTCTAGATC ((((((....)))))) | 38.9 | -30.2
33 | GATGACGAAAGTCGCATC ((((((....)))..))) | 30.8 | -11.1
34 | GAATCCGGAAACGGGTTC (((.(((....))).))) | 52.2 | -33.5
35 | GGCCTCGAAAGAGCTGCC ((((((....)))..))) | 45 | -24
36 | GTTTGGCCGAAAGGCAAC (((..(((....)))))) | 37.7 | -11.5
37 | GATACCGGAAACGGTACC (.(((((....))))).) | 38.8 | -13.6
38 | GCATTCGGAAACGAATAC (.(((((....))))).) | 37 | -19.8
39 | GTCGAAGGAAACTTTGGC (.(.(((....))).).) | 29.9 | -22.4
40 | GATCTATCTATAGATC ((((((....)))))) | 47.4 | -38
41 | GATCCACCGTGGATC ((((((...)))))) | 48.5 | -37.4
42 | GCCAGGCGAAAGCCCAGC ((..(((....)))..)) | 40.2 | -13.5

Row | Sequence | Tm [1] [°C] | folding enthalpy [2] [kcal/mol]
43 | GTATTGGGAAACCAATAC (((((((....))))))) | 53.8 | -43.7
44 | GGTGGAGCGAAAGCTACC (((..(((....)))))) | 44.1 | -13.7
45 | GCCGGCCCGAAAGGGGGC (((..(((....)))))) | 58.3 | -11.3
46 | GCCACGCGAAAGCTTCGC ((.(.((....)).).)) | 33.6 | -7.03
47 | GACTGGGAAACCAGTC ((((((....)))))) | 60.1 | -35.1
48 | GCGGTCCGCCGC ((((....)))) | 63.6 | -19.7
49 | GCTTCAGAAATGAAGC ((((((....)))))) | 55.7 | -33.7
50 | GCCGGCACGAAAGTGGGC (((..(((....)))))) | 51.8 | -19.2
51 | GTGTCCGAAAGGATTCAC ((((((....)))..))) | 35.3 | -16.3
52 | GCACCCGAAAGGGATTGC ((((((....)))..))) | 42.3 | -18
53 | GATCTTACTTAAGATC ((((((....)))))) | 44.1 | -35.6
54 | GATCGAACGATCGATC ((((((....)))))) | 52.8 | -18.9
55 | GGCCGACGAAAGTCTGCC (((.(((....))).))) | 56.2 | -51.3
56 | GCCCTGCGAAAGCGCGGC (((..((....))..))) | 54.5 | -21.5
57 | GTGGATGGAAACGTCCAC (((((.(....).))))) | 53 | -47.6
58 | GATCTCGCAGGAGATC ((((((....)))))) | 57.5 | -50.6
59 | GCGACAATCGC ((((...)))) | 41.3 | -13.9
60 | GGGATGCGAAAGCAACCC (((.(((....))).))) | 63.6 | -24.4
61 | GGTTTAGGAAACTGAACC ((((.((....)).)))) | 43.2 | -31.8
